Laboratory results as given in ChEMBL document CHEMBL1147785, “Novel peptidomimetic cysteine protease inhibitors as potential antimalarial agents” (J Med Chem, 2006).
Activity calls are given as the source filed them. No cut-off for these calls is given here. Residues, ends and D or L forms follow the SMILES beside them. *: point of attachment. Cbz = O=C(OCc1ccccc1)*

Experiments:
Caspase-6 (Homo sapiens) = target: T1, Caspase-6 (Homo sapiens) (UniProt P55212); experiment: Inhibition of human recombinant caspase6 upto 50 uM
T1 sequence (whole entry): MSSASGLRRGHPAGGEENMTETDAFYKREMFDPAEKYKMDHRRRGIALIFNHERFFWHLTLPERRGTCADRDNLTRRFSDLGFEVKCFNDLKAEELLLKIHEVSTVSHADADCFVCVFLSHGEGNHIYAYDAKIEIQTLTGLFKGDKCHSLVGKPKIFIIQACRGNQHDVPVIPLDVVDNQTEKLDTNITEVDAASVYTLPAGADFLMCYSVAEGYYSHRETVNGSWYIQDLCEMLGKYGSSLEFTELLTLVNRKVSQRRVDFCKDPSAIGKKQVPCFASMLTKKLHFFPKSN

Falcipain 2 = target: T2, Falcipain 2 (Plasmodium falciparum, UniProt Q9N6S8); experiment: Inhibition of Plasmodium falciparum recombinant FP2A fused with maltose binding protein
T2 sequence (Q9N6S8 whole entry): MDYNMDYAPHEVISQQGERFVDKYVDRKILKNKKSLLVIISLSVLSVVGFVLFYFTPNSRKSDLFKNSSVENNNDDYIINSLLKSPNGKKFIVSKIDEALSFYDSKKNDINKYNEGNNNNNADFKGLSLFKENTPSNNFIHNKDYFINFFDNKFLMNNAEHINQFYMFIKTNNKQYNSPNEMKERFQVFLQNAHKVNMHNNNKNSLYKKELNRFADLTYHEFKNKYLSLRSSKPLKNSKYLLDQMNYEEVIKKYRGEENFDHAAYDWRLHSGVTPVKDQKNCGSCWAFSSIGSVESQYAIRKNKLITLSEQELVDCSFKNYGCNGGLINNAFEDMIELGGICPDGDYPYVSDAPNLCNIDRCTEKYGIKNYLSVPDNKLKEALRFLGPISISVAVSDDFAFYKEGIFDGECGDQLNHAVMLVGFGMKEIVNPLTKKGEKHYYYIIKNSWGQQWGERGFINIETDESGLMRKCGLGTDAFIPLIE
Procedure, shortened: (§1)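 Recombinant enzyme expressed in E. coli as a maltose binding protein fusion. Fluorescence assay using the fluorogenic substrate Z-Leu-Arg-AMC, with inhibitor at various concentrations. Hydrolysis rate was compared with DMSO-only negative controls and with positive controls containing a standard papain-family cysteine protease aldehyde inhibitor. Results are given as IC50.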

Falcipain 2B = target: T3, Falcipain 2B (Plasmodium falciparum, UniProt Q3HTL5); experiment: Inhibition of Plasmodium falciparum recombinant FP2B fused with maltose binding protein; procedure, shortened: as §1
T3 sequence (Q3HTL5 whole entry): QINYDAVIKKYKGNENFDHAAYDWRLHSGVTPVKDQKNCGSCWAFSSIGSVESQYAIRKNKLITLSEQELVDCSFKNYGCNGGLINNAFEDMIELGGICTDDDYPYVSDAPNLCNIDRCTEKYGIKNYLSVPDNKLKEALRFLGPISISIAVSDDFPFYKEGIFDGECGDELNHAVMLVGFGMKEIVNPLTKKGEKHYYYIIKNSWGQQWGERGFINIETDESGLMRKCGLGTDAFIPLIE

Caspase-1 (Homo sapiens) = target: T4, Caspase-1 (Homo sapiens) (UniProt P29466); experiment: Inhibition of human recombinant caspase1 upto 50 uM
T4 sequence (whole entry): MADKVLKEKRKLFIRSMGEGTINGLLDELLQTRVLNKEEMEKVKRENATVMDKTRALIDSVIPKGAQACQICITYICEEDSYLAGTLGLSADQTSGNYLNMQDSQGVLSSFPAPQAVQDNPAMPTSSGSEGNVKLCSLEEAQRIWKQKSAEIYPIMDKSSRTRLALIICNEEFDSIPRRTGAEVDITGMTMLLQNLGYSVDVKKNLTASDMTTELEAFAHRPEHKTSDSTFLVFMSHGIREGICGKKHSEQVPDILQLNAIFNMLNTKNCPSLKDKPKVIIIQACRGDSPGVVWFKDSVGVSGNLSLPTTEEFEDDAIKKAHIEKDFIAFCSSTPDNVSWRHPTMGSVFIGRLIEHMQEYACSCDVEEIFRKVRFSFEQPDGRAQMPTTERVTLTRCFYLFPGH

Caspase-3 (Homo sapiens) = target: T5, Caspase-3 (Homo sapiens) (UniProt P42574); experiment: Inhibition of human recombinant caspase3 upto 50 uM
T5 sequence (whole entry): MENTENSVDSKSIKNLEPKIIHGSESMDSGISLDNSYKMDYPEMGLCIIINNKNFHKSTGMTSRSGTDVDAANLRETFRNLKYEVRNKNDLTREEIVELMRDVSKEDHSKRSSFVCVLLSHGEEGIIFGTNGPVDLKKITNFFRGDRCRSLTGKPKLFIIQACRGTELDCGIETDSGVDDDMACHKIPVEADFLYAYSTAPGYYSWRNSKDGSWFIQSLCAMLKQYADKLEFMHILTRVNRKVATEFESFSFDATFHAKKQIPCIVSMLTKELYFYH

Caspase-4 (Homo sapiens) = target: T6, Caspase-4 (Homo sapiens) (UniProt P49662); experiment: Inhibition of human recombinant caspase4 upto 50 uM
T6 sequence (whole entry): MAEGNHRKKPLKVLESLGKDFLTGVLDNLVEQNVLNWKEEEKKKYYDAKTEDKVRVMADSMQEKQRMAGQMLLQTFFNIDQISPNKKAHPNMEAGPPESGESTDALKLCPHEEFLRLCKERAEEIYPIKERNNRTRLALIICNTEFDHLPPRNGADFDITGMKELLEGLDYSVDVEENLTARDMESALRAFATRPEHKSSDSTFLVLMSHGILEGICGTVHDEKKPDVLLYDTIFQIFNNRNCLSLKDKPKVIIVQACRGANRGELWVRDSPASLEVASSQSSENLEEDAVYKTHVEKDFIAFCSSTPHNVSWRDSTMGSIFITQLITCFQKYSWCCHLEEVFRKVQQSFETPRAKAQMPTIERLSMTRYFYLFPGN

Caspase-8 (Homo sapiens) = Caspase-8 (Homo sapiens) (UniProt Q14790); experiment: Inhibition of human recombinant caspase8 upto 50 uM
Caspase-9 (Homo sapiens) = target: T7, Caspase-9 (Homo sapiens) (UniProt P55211); experiment: Inhibition of human recombinant caspase9 upto 50 uM
T7 sequence (whole entry): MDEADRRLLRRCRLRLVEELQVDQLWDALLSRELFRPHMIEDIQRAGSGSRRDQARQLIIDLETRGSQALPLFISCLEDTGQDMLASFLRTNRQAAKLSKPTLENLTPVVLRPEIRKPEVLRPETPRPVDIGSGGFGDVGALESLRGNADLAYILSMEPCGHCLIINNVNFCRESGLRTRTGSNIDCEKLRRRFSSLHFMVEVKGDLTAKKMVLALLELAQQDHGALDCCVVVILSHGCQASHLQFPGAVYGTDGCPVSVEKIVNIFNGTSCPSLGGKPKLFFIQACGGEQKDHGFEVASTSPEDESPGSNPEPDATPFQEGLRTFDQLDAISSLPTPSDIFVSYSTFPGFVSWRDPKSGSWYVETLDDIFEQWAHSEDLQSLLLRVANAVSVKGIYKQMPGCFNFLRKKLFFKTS

Sequence of Caspase-8 (Homo sapiens) (Q14790 217-374 limits assumed): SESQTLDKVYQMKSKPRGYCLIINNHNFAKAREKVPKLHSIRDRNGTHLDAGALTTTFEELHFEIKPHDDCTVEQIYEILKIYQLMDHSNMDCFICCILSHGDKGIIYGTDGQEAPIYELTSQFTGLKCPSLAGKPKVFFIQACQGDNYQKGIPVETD
Sequence of Caspase-8 (Homo sapiens) (Q14790 385-479 limits assumed): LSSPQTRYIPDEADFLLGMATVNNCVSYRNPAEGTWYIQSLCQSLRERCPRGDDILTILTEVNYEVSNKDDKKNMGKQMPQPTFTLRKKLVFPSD

| Compound | Activity (Caspase-6 (Homo sapiens)) | IC50 (Falcipain 2) | IC50 (Falcipain 2B) | Activity (Caspase-1 (Homo sapiens)) | Activity (Caspase-3 (Homo sapiens)) | Activity (Caspase-4 (Homo sapiens)) | Activity (Caspase-8 (Homo sapiens)) | Activity (Caspase-9 (Homo sapiens)) |
| --- | --- | --- | --- | --- | --- | --- | --- | --- |
| O=C(CN1C(=O)[C@@H](COC(=O)Nc2ccc(F)cc2)N=C(c2ccccc2)c2ccccc21)N[C@H]1CC(=O)OC1O (stereo partly drawn) | inactive | 16.3 µM | 12 µM | inactive | inactive | inactive | inactive | inactive |
| O=C(CN1C(=O)[C@@H](COC(=O)Nc2ccc(F)cc2F)N=C(c2ccccc2)c2ccccc21)N[C@H]1CC(=O)OC1O (stereo partly drawn) | inactive | 13.5 µM | 14.7 µM | inactive | inactive | inactive | inactive | inactive |
| O=C(CN1C(=O)[C@@H](COC(=O)Nc2ccccc2)N=C(c2ccccc2)c2ccccc21)N[C@H]1CC(=O)OC1O (stereo partly drawn) | inactive | 21.5 µM | 19.8 µM | inactive | inactive | inactive | inactive | inactive |
| CC(C)[C@H](NC(=O)OCc1ccccc1)C(=O)N[C@H](C=O)Cc1ccccc1 (Cbz-Val-Phe-aldehyde) | inactive | 5 µM | 5 µM | inactive | inactive | inactive | inactive | inactive |
| COc1ccc(NC(=O)OC[C@H]2N=C(c3ccccc3)c3ccccc3N(CC(=O)N[C@H]3CC(=O)OC3O)C2=O)cc1 (stereo partly drawn) | inactive | 8.79 µM | 14 µM | inactive | inactive | inactive | inactive | inactive |
| O=C(CN1C(=O)[C@H](COC(=O)Nc2ccc(Cl)cc2C(F)(F)F)N=C(c2ccccc2)c2ccccc21)N[C@H]1CC(=O)OC1O (stereo partly drawn) | inactive | 10.3 µM | 19.3 µM | inactive | inactive | inactive | inactive | inactive |
| O=C(CN1C(=O)[C@@H](COC(=O)Nc2ccc(Cl)cc2)N=C(c2ccccc2)c2ccccc21)N[C@H]1CC(=O)OC1O (stereo partly drawn) | inactive | 15 µM | 9.53 µM | inactive | inactive | inactive | inactive | inactive |
| O=C(CN1C(=O)[C@@H](COC(=O)Nc2c(F)cc(F)cc2Br)N=C(c2ccccc2)c2ccccc21)N[C@H]1CC(=O)OC1O (stereo partly drawn) | inactive | 19.2 µM | 21.4 µM | inactive | inactive | inactive | inactive | inactive |
| O=C(CN1C(=O)[C@@H](COC(=O)Nc2ccc(Cl)cc2C(F)(F)F)N=C(c2ccccc2)c2ccccc21)N[C@H]1CC(=O)OC1O (stereo partly drawn) | inactive | 8.68 µM | 25.9 µM | inactive | inactive | inactive | inactive | inactive |
| O=C(CN1C(=O)[C@@H](COC(=O)Nc2cccc3ccccc23)N=C(c2ccccc2)c2ccccc21)N[C@H]1CC(=O)OC1O (stereo partly drawn) | inactive | 11.2 µM | 17.9 µM | inactive | inactive | inactive | inactive | inactive |
| Cc1cc(Cl)ccc1NC(=O)OC[C@H]1N=C(c2ccccc2)c2ccccc2N(CC(=O)N[C@H]2CC(=O)OC2O)C1=O (stereo partly drawn) | inactive | 8.25 µM | 11.2 µM | inactive | inactive | inactive | inactive | inactive |
